Results on 15 compounds are retold here after ChEMBL document CHEMBL2046406 (J Med Chem, 2012).

For test [1], the species on record is Homo sapiens. In words: Selectivity index, ratio of inhibition of human delta opioid receptor to inhibition of human kappa opioid receptor.
The species named for test [2] is Homo sapiens. In words: Selectivity index, ratio of inhibition of human mu opioid receptor to inhibition of human kappa opioid receptor.
Test [3] concerns the target T1, Kappa-type opioid receptor (Homo sapiens, UniProt P41145). Briefly: Agonist activity at human kappa opioid receptor expressed in CHO cells assessed as stimulation of […]GTPgammaS binding after 60 mins by scintillation counting. The class given is functional, cell-based. (Binding of GTPγS marks nucleotide exchange on a G protein.)
Test [4] has as its target T1, Kappa-type opioid receptor. In words: biochemical. The test is classed as cell-based, CHO.
In test [5] the target is T1, Kappa-type opioid receptor. In words: Antagonist activity at human kappa opioid receptor expressed in CHO cells assessed as inhibition of U50488-induced […]GTPgammaS binding after 60 mins by scintillation counting. The class given is functional, cell-based. The method, boiled down:
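κ antagonism: hKOR-CHO membranes incubated with compound plus 100 nM U50,488.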

The target in test [6] is T2, Delta-type opioid receptor (Homo sapiens, UniProt P41143). In words: Displacement of [3H]-naltrindole from human delta opioid receptor expressed in CHO cells at 10 uM after 3 hrs by scintillation counting. The test is classed as cell-based. For orientation: Loss of bound radioactivity is the signal in a displacement assay; it reports binding, not function.
T2 sequence (P41143 whole entry): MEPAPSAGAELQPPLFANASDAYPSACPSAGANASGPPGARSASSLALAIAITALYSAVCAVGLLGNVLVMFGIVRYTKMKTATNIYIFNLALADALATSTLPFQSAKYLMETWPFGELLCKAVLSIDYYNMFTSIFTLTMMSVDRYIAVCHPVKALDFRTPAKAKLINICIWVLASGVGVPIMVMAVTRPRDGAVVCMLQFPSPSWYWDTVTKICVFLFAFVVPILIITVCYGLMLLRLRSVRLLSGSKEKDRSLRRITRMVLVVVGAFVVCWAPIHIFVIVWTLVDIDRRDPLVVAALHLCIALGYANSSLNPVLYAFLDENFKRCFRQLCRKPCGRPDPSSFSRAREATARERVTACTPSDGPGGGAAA
The target of test [7] is T3, Mu-type opioid receptor (Homo sapiens, UniProt P35372). Briefly: biochemical. The test is classed as cell-based, CHO.
T3 sequence (P35372 whole entry): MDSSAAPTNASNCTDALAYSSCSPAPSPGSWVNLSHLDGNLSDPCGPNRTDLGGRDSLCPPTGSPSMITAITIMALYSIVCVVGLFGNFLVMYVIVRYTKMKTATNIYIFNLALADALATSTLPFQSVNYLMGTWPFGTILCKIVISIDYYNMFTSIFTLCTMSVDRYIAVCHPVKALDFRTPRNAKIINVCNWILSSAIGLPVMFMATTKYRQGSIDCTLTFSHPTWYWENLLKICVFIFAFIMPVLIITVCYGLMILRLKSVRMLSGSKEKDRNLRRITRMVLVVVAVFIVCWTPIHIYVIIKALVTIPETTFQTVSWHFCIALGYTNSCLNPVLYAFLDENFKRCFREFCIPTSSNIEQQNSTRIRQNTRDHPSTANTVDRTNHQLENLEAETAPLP
Test [8] has as its target T1, Kappa-type opioid receptor. Briefly: Agonist activity at human kappa opioid receptor expressed in CHO cells assessed as stimulation of […]GTPgammaS binding after 60 mins by scintillation counting relative to control. The test is classed as functional, cell-based. In short, it runs like this: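 Membranes from CHO cells stably expressing human KOR (15 μg protein per tube) or MOR (7.5 μg protein per tube). Nonspecific binding with 10 μM GTPγS. Filtration, then scintillation counting. Triplicate, at least three experiments.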

For test [9], the target named is T3, Mu-type opioid receptor. In words: Agonist activity at human mu opioid receptor expressed in CHO cells assessed as stimulation of […]GTPgammaS binding after 60 mins by scintillation counting. The test is classed as functional, cell-based.
In test [10] the target is T3, Mu-type opioid receptor. In words: Antagonist activity at human mu opioid receptor expressed in CHO cells assessed as inhibition of DAMGO-induced […]GTPgammaS binding after 60 mins by scintillation counting. The class given is functional, cell-based.
Test [11] is filed under the species Homo sapiens. In words: Selectivity index, ratio of inhibition of human delta opioid receptor to inhibition of human mu opioid receptor.
The species named for test [12] is Homo sapiens. Briefly: Selectivity index, ratio of inhibition of human kappa opioid receptor to inhibition of human mu opioid receptor.
In test [13] the target is T1, Kappa-type opioid receptor. Briefly: Displacement of [3H]-U69,593 from human kappa opioid receptor expressed in CHO cells at 10 uM after 60 mins by scintillation counting. The test is classed as cell-based.
For test [14], the target named is T2, Delta-type opioid receptor. Briefly: Displacement of [3H]-naltrindole from human delta opioid receptor expressed in CHO cells after 3 hrs by scintillation counting. The test is classed as cell-based. The method, boiled down: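 CHO membranes expressing human KOR or DOR incubated with radioligand and 12 compound concentrations in 1 mL 50 mM Tris-HCl, pH 7.5, at 25 °C. […] Nonspecific binding with 10 μM naloxone. Three experiments in triplicate.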

Test [15] deals with T3, Mu-type opioid receptor. Briefly: Antagonist activity at human mu opioid receptor expressed in CHO cells assessed as inhibition of DAMGO-induced […]GTPgammaS binding after 60 mins by scintillation counting relative to control. The test is classed as functional, cell-based.
For test [16], the target named is T3, Mu-type opioid receptor. Briefly: Agonist activity at human mu opioid receptor expressed in CHO cells assessed as stimulation of […]GTPgammaS binding after 60 mins by scintillation counting relative to control. The test is classed as functional, cell-based.
Test [17] in a line: Displacement of [3H]-naltrindole from human delta opioid receptor expressed in CHO cells after 3 hrs by scintillation counting.

Active and inactive are the calls of the source. No cut-off for these calls is given here.

T1 sequence (P41145 whole entry): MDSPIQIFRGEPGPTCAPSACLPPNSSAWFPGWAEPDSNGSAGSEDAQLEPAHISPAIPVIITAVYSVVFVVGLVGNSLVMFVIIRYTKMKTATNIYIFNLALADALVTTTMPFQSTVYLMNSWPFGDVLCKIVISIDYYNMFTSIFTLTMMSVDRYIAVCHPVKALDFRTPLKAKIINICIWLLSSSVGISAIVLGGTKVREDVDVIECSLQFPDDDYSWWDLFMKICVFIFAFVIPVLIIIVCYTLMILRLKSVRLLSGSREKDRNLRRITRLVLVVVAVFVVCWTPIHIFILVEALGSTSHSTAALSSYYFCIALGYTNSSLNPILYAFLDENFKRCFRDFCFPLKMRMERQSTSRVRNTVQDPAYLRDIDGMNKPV

On to `Nc1ccc2c(c1)[C@@]13CCCC[C@H]1[C@@H](C2)N(CC1CC1)CC3`, for which the Selectivity ratio in the test listed under Homo sapiens [1] was found to be 830; in the test filed under Homo sapiens [2] it was 7.
What is called EC50 is the concentration needed to bring the measured effect to its halfway point. As usually defined, the Ki is a measure of affinity in units of concentration, obtained from inhibition or displacement. Read a high Ki as weaker binding. Broadly, the inhibition is how much of the control response was suppressed. Lower therefore signals little suppression. As a reminder, the Emax is the greatest response seen or fitted, relative to the assay's reference. As to `Oc1cccc(CNc2ccc3c(c2)C[C@@H]2[C@@H]4CCCC[C@]34CCN2CC2CC2)c1`, the EC50 in test [3] was 0.027 µM. Besides, the Ki is 0.00099 µM in test [4] and 0.15 µM at Mu-type opioid receptor [7]. For the same compound, the result in [5] was inactive. Also, in [6], the inhibition turned out to be 46%. In addition, the Emax in test [8] turned out to be 160%. Moreover, the Selectivity ratio is greater than 10000 in the test filed under Homo sapiens [1] and 150 in the test listed under Homo sapiens [2].
Broadly, the IC50 is the concentration needed to halve the response being measured. Turning to `CN1CC[C@]23c4c5ccc(NCc6cccc(O)c6)c4O[C@H]2[C@@H](O)C=C[C@H]3[C@H]1C5`, the 50% effective concentration (EC50) at Mu-type opioid receptor [9] turned out to be 0.55 µM. The figures for the Ki (in [4]; on Mu-type opioid receptor [7]) were 0.91 µM and 0.007 µM, respectively. Besides, the IC50 entry at Mu-type opioid receptor [10] (cho) was “Not Active”. Further, the inhibition in test [6] was determined as 31%.
Regarding `Nc1ccc2c(c1)[C@@]13CCCC[C@H]1[C@@H](C2)N(CC1CCC1)CC3`, the values for the Selectivity ratio in the test listed under Homo sapiens [1] and in the test listed under Homo sapiens [2] were 100 and 2, respectively.
With `COc1ccc(CNc2ccc3c4c2O[C@H]2[C@@H](O)C=C[C@H]5[C@@H](C3)N(C)CC[C@@]452)cc1`, the Selectivity ratio in the test filed under Homo sapiens [11] and in the test listed under Homo sapiens [12] was greater than 160 each time. Further, the values for the inhibition in test [6] and in test [13] were 12% and 54%, respectively. This compound also displayed a Ki on Mu-type opioid receptor [7] of 0.06 µM.
In turn, `CN1CC[C@]23c4c5ccc(NCc6ccccc6O)c4O[C@H]2[C@@H](O)C=C[C@H]3[C@H]1C5` gave a Ki in [4] of 0.37 µM. The inhibition in test [6] was determined as 27%.
Regarding `COc1ccc2c3c1O[C@H]1C(=O)CC[C@H]4[C@@H](C2)N(C)CC[C@]314`, the inhibition in test [6] was 37%.
Regarding `Oc1ccccc1CNc1ccc2c(c1)[C@@]13CCCC[C@H]1[C@@H](C2)N(CC1CCC1)CC3`, the EC50 in test [3] was 0.047 µM; on Mu-type opioid receptor [9] it was 0.038 µM. For the same compound, the results for the Ki (in [14]; in test [4]; at Mu-type opioid receptor [7]) were 0.11 µM, 0.0017 µM and 0.0017 µM, respectively. Also, on Mu-type opioid receptor [10] (read-out: IC50), the concentration for half-maximal inhibition (IC50) was 0.81 µM. For the same compound, at Mu-type opioid receptor [15], the Imax turned out to be 32%. The Selectivity ratio in the test listed under Homo sapiens [12] and in the test listed under Homo sapiens [1] was 65 in each case. The outcome in test [5] was inactive. The values for the Emax (in [8]; on Mu-type opioid receptor [16]) were 130% and 49%, respectively.
For `CN1CC[C@]23CCCC[C@H]2[C@H]1Cc1ccc(N)cc13`, the Selectivity ratio in the test filed under Homo sapiens [11] came to 14; in the test filed under Homo sapiens [12], 190. In addition, the figures for the Ki (in test [17]; in test [4]; at Mu-type opioid receptor [7]) were 1.5 µM, 0.11 µM and 0.0079 µM, respectively.
On to `COc1cccc(CNc2ccc3c(c2)[C@@]24CCCC[C@H]2[C@@H](C3)N(CC2CCC2)CC4)c1`, for which the values for the EC50 (in test [3]; on Mu-type opioid receptor [9]) were 0.039 µM and 0.0038 µM, respectively. The values for the Selectivity ratio in the test listed under Homo sapiens [11] and in the test filed under Homo sapiens [12] were 5 and 220, respectively. The Ki in test [14] amounted to 0.15 µM; in test [4], 0.0035 µM; at Mu-type opioid receptor [7] it was 0.00069 µM. In addition, at Mu-type opioid receptor [10] (read-out: IC50), the IC50 was found to be 0.08 µM. Besides, on Mu-type opioid receptor [15], the Imax is 66%. In addition, the result in test [5] was inactive. The Emax in test [8] is 120%; on Mu-type opioid receptor [16], 39%.
`CN1CC[C@]23c4c5ccc(NCc6ccc(O)cc6)c4O[C@H]2[C@@H](O)C=C[C@H]3[C@H]1C5`: the Selectivity ratio amounted to 13 in the test listed under Homo sapiens [11] and 230 in the test listed under Homo sapiens [12]. In addition, the Ki is 0.56 µM in test [4] and 0.044 µM at Mu-type opioid receptor [7]. This compound showed an inhibition in test [6] of 19%.
Consider `COc1cccc(CNc2ccc3c4c2O[C@H]2[C@@H](O)C=C[C@H]5[C@@H](C3)N(C)CC[C@@]452)c1`, for which, in [4], the Ki stood at 0.5 µM. The compound also registered an inhibition in test [6] of 33%.
On to `Oc1ccccc1CNc1ccc2c(c1)[C@@]13CCCC[C@H]1[C@@H](C2)N(CC1CC1)CC3`, for which the results for the EC50 (in test [3]; at Mu-type opioid receptor [9]) were 0.0023 µM and 0.0088 µM, respectively. For the same compound, the Ki amounted to 0.03 µM in test [14], 0.00026 µM in [4] and 0.0019 µM at Mu-type opioid receptor [7]. For the same compound, the IC50 at Mu-type opioid receptor [10] (read-out: IC50) turned out to be 0.16 µM. Further, the Imax on Mu-type opioid receptor [15] amounted to 47%. The result in test [5] was inactive. In addition, the Emax in [8] came to 110%; on Mu-type opioid receptor [16], 44%. The Selectivity ratio in the test listed under Homo sapiens [1] was 150; in the test filed under Homo sapiens [2], 10.
With `O=[N+]([O-])c1cccc(CNc2ccc3c(c2)[C@@]24CCCC[C@H]2[C@@H](C3)N(CC2CCC2)CC4)c1`, the EC50 worked out at 0.00079 µM in [3] and 0.0011 µM at Mu-type opioid receptor [9]. The Selectivity ratio was 3 in the test listed under Homo sapiens [11] and 350 in the test listed under Homo sapiens [12]. For the same compound, the figures for the Ki (in test [14]; in [4]; at Mu-type opioid receptor [7]) were 0.15 µM, 0.0011 µM and 0.00043 µM, respectively. Also, the IC50 on Mu-type opioid receptor [10] (read-out: IC50) is 0.0068 µM. Besides, the Imax on Mu-type opioid receptor [15] was 49%. For the same compound, in test [5], the outcome was inactive. The Emax amounted to 140% in test [8] and 70% on Mu-type opioid receptor [16].
In turn, `COc1ccccc1CNc1ccc2c3c1O[C@H]1[C@@H](O)C=C[C@H]4[C@@H](C2)N(C)CC[C@@]341` returned a Ki in test [4] of 0.22 µM. Moreover, on Mu-type opioid receptor [10] (cho), the IC50 result is given as “Not Active”. In addition, the Imax entry on Mu-type opioid receptor [15] was “inactive”. Also, the inhibition in test [6] was determined as 22%.
